PMC10401072 (Cancer discovery, 2023)
Blank lines part the entries; values can stand above or below the molecule they belong to.

What was measured:
[1] = tested on: pERK in MIA PaCa-2 tumors; assay: Animal PK/PD study: pERK in tumors; format: in vivo, mouse; conditions: single oral dose 30 mg/kg
Method in brief: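 Female Foxn1nu mice bearing subcutaneous right-flank xenografts (5 × 10^6 cells) grown to about 500 mm3 and randomized by size into groups of three. Each received one 30 mg/kg oral gavage dose in 20% hydroxypropyl-β-cyclodextrin/50 mmol/L citric acid, pH 4. Tumors were taken at 1, 8, 24 and 48 h and lysed in NP-40 buffer. pERK was immunoblotted in 250 μg lysate, normalized to GAPDH and vehicle controls, as POC.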

[2] = Patient pharmacokinetic assessment; format: in vivo, human
Method in brief: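 Compound was given as powder in capsule. Plasma was sampled before treatment and at set intervals after dosing on cycle 1 days 1 and 18 at the starting monotherapy dose. Drug level was measured by a validated LC-MS/MS assay.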

[3] = tested on: pERK in ex vivo CSF1-stimulated peripheral blood monocytes; assay: Patient pharmacodynamic assessment; set-up: species or system human; conditions: ALK NSCLC patient; 20 mg; 4 hours after dosing on C1D1
Method in brief: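 Patient whole blood was shipped refrigerated the same day and processed within a 24 h stability window. Ex vivo stimulation used 9 ng/mL recombinant human M-CSF for 12 min at room temperature, with unstimulated control. Staining with CD45, CD14, ERK1/2 and pERK1/2 (T202/Y204) antibodies ran 30 min in the dark. Flow cytometry excluded doublets and gated CD45+CD14+ monocytes. pERK1/2 MFI was normalized to the unstimulated sample.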

[4] = tested on: EML4-ALK fusion-positive NSCLC; format: in vivo, human; conditions: after 6 weeks monotherapy, 20 mg BIW
[5] = tested on: metastatic BRAF V600E colorectal cancer; assay: Phase 1 trial tumor response; format: in vivo, human; conditions: after 6 weeks monotherapy; new lesions
Method in brief: (§1)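 Tumor response was assessed by CT imaging every 6 weeks per RECIST v1.1 during oral monotherapy (powder in capsule) on the phase I trial.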

[6] = tested on: KRAS G12D mutant low-grade serous ovarian cancer; assay: Phase 1 trial tumor response; format: in vivo, human; conditions: after 6 weeks of monotherapy
Method in brief: as §1

[7] = tested on: GOPC-ROS1 fusion-positive pancreatic adenocarcinoma; assay: Phase 1 trial tumor response; format: in vivo, human
[8] = Phase 1 trial safety; format: in vivo, human; conditions: single patient, monotherapy followed by combination, first dose level
Method in brief: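 Lead-in monotherapy ran 2 cycles/6 weeks. Matched targeted therapy was then added at labeled doses upon radiographic progression, if no ongoing grade ≥3 toxicity or DLT. The SHP2 inhibitor restarted one dose level below the highest safe monotherapy dose. Intrapatient escalation was allowed after 1 cycle. Adverse events were graded by CTCAE v5.0, and dose changes followed a prescribed algorithm.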

[9] = cited from earlier work

plasma level of PF-07284892 ([2]; ALK NSCLC patient, 20 mg orally BIW, 4 hours after C1D1 dose): 41 ng/mL | plasma level of PF-07284892 ([2]; ALK NSCLC patient, 20 mg orally BIW, pre-dose C1D18, 3 days after prior dose): 29 ng/mL | plasma level of PF-07284892 ([2]; BRAF V600E CRC patient, 20 mg BIW, C1D1): 56 ng/mL | plasma level of PF-07284892 ([2]; BRAF V600E CRC patient, 20 mg BIW, C1D18): 35 ng/mL
Compound: Nc1nccc(Sc2cnc(N3CCC4(CC3)Cc3ccccc3[C@H]4N)nn2)c1Cl [PF-07284892]
suppression of pERK in tumors [1]: significant suppression | decrease in pERK levels in peripheral blood monocytes [3]: 80% | change in target lesions on CT [4]: +50% | response (RECIST 1.1) [4]: progressive disease | change in target lesions [5]: +43% | tumor growth in two target lesions [6]: +6% | change in two target lesion liver metastases ([7]; after 6 weeks of monotherapy): +26% | dose-limiting toxicities (DLTs) [8]: no DLTs

Compound: Cc1nc(N2CCC3(CC2)CO[C@@H](C)[C@H]3N)c(CO)nc1Sc1ccnc(N)c1Cl [RMC-4630]
monotherapy activity in FIH trials [9]: limited monotherapy activity

Compound: C[C@@H]1OCC2(CCN(c3cnc(Sc4ccnc(N)c4Cl)c(N)n3)CC2)[C@@H]1N [TNO155]
monotherapy activity in FIH trials [9]: limited monotherapy activity

Compound: C[C@H]1CNC(=O)c2cnn3ccc(nc23)N[C@H](C)c2cc(F)ccc2O1 [repotrectinib, reference compound]
time to progression on previous therapy ([7]; pre-study therapy, patient history): ~ 10 months
